Holding throughout (assay type): functional
Experiment [1] concerns Candida albicans. Kind of experiment: In vitro minimal inhibitory concentration against Candida albicans with percentage of resistant strains %R = 33.33 (MIC > 64 ug/mL) at a range of 0.25-2 ug/mL.
The test system of experiment [2] is Candida albicans. Put plainly: In vitro concentration causing 50% inhibition of Candida albicans with percentage of resistant strains %R = 33.33 (MIC > 64 ug/mL) at a range of 0.25-2 ug/mL.
The subject of experiment [3] is Candida albicans. Kind of experiment: In vitro concentration causing 90% inhibition of Candida albicans with percentage of resistant strains %R = 33.33 (MIC > 64 ug/mL) at a range of 0.25-2 ug/mL.
Experiment [4] concerns Candida albicans. Kind of experiment: Ratio of the in vitro minimal inhibitory to that of bifonazole against Candida albicans (MIC(compound)/MIC(bifonazole)). An outline of the steps: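 Broth microdilution per NCCLS M27-A2 against 12 Candida albicans strains (AIDS oropharyngeal, HIV vulvovaginitis isolates, ATCC 24433 and 20891, lab strains 3153 and CA2). Inoculum ~10^4 cells/mL in RPMI 1640, pH 7.0; DMSO stocks 6.4 mg/mL, twofold dilutions 0.016–64 μg/mL; read at 24 h, 28 °C, no visible growth. Mean MIC over strains converted to μmol/mL, divided by bifonazole MIC.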

For experiment [5], the system named is Candida albicans. Put plainly: In vitro minimal inhibitory concentration against Candida albicans with percentage of resistant strains %R = 16 (MIC > 64 ug/mL) at a range of 2-32 ug/mL.
Experiment [6] has as its system Candida albicans. Kind of experiment: In vitro concentration causing 50% inhibition of Candida albicans with percentage of resistant strains %R = 16 (MIC > 64 ug/mL) at a range of 2-32 ug/mL.
The test system of experiment [7] is Candida albicans. Put plainly: In vitro concentration causing 90% inhibition of Candida albicans with percentage of resistant strains %R = 16 (MIC > 64 ug/mL) at a range of 2-32 ug/mL.
The subject of experiment [8] is Candida albicans. Kind of experiment: In vitro minimal inhibitory concentration against Candida albicans with percentage of resistant strains %R = 36 (MIC > 64 ug/mL) at a range of 0.5-2 ug/mL.
For experiment [9], the system named is Candida albicans. Kind of experiment: In vitro concentration causing 50% inhibition of Candida albicans with percentage of resistant strains %R = 36 (MIC > 64 ug/mL) at a range of 0.5-2 ug/mL.
The subject of experiment [10] is Candida albicans. Put plainly: In vitro concentration causing 90% inhibition of Candida albicans with percentage of resistant strains %R = 36 (MIC > 64 ug/mL) at a range of 0.5-2 ug/mL.
The subject of experiment [11] is Candida albicans. Kind of experiment: In vitro minimal inhibitory concentration against Candida albicans with percentage of resistant strains %R = 50 (MIC > 64 ug/mL) at a range of 0.125-2 ug/mL.
Experiment [12] concerns Candida albicans. Kind of experiment: In vitro concentration causing 50% inhibition of Candida albicans with percentage of resistant strains %R = 50 (MIC > 64 ug/mL) at a range of 0.125-2 ug/mL.
The test system of experiment [13] is Candida albicans. Put plainly: In vitro concentration causing 90% inhibition of Candida albicans with percentage of resistant strains %R = 50 (MIC > 64 ug/mL) at a range of 0.125-2 ug/mL.
Experiment [14] has as its system Candida albicans. Kind of experiment: In vitro minimal inhibitory concentration against Candida albicans with percentage of resistant strains %R = 50 (MIC > 64 ug/mL) at a range of 2-4 ug/mL.
Experiment [15] has as its system Candida albicans. Put plainly: In vitro concentration causing 50% inhibition of Candida albicans with percentage of resistant strains %R = 50 (MIC > 64 ug/mL) at a range of 2-4 ug/mL.
The test system of experiment [16] is Candida albicans. Put plainly: In vitro concentration causing 90% inhibition of Candida albicans with percentage of resistant strains %R = 50 (MIC > 64 ug/mL) at a range of 2-4 ug/mL.
The test system of experiment [17] is Candida albicans. Put plainly: In vitro minimal inhibitory concentration against Candida albicans with percentage of resistant strains %R = 100 (MIC > 64 ug/mL) at a range > 64.
For experiment [18], the system named is Candida albicans. Put plainly: In vitro concentration causing 50% inhibition of Candida albicans with percentage of resistant strains %R = 100 (MIC > 64 ug/mL) at a range > 64.
Experiment [19] concerns Candida albicans. Put plainly: In vitro concentration causing 90% inhibition of Candida albicans with percentage of resistant strains %R = 100 (MIC > 64 ug/mL) at a range > 64.
Experiment [20] has as its system Candida albicans. Put plainly: In vitro minimal inhibitory concentration against Candida albicans with percentage of resistant strains %R = 33.33 (MIC > 64 ug/mL) at a range of 1-4 ug/mL.
The test system of experiment [21] is Candida albicans. Put plainly: In vitro concentration causing 50% inhibition of Candida albicans with percentage of resistant strains %R = 33.33 (MIC > 64 ug/mL) at a range of 1-4 ug/mL.
For experiment [22], the system named is Candida albicans. Put plainly: In vitro concentration causing 90% inhibition of Candida albicans with percentage of resistant strains %R = 33.33 (MIC > 64 ug/mL) at a range of 1-4 ug/mL.
For experiment [23], the system named is Candida albicans. Put plainly: In vitro minimal inhibitory concentration against Candida albicans with percentage of resistant strains %R = 25 (MIC > 64 ug/mL) at a range of 0.5-2 ug/mL.
In experiment [24] the test system is Candida albicans. Kind of experiment: In vitro concentration causing 50% inhibition of Candida albicans with percentage of resistant strains %R = 25 (MIC > 64 ug/mL) at a range of 0.5-2 ug/mL.
Experiment [25] has as its system Candida albicans. Kind of experiment: In vitro concentration causing 90% inhibition of Candida albicans with percentage of resistant strains %R = 25 (MIC > 64 ug/mL) at a range of 0.5-2 ug/mL.

Values after ≈ are worked out from the molar mass of the structure shown.

For `Cc1ccc(C(c2cn(C)cc2-c2ccc(Cl)c(Cl)c2)n2ccnc2)cc1` (stereo unspecified), the MIC (usually the least concentration at which growth counts as inhibited) against Candida albicans [1] was 0.87 µg/mL (≈ 2.2 µM). In addition, the MIC50 – broadly, an inhibitory concentration at the 50% level, which refers to growth in some studies and to a panel of isolates in others – against Candida albicans [2] came to 0.5 µg/mL (≈ 1.26 µM). Besides, the MIC90 – broadly, the lowest concentration that inhibits either 90% of growth or 90% of the strains tested, depending on the study – with Candida albicans [3] was 2 µg/mL (≈ 5.05 µM). In addition, the Ratio in the experiment on Candida albicans [4] was determined as 0.19.

Turning to `Cn1cc(-c2ccc(Cl)cc2Cl)c(C(c2ccc(Cl)cc2Cl)n2ccnc2)c1` (stereo unspecified), the MIC against Candida albicans [5] worked out at 14.6 µg/mL (≈ 32.4 µM). Further, the MIC50 in the experiment with Candida albicans [6] is 8 µg/mL (≈ 17.7 µM). This compound came in with an MIC90 against Candida albicans [7] of 32 µg/mL (≈ 70.9 µM). Moreover, in the experiment with Candida albicans [4], the Ratio was determined as 2.9.

Regarding `Cn1cc(-c2ccccc2Cl)c(C(c2ccc(Cl)cc2Cl)n2ccnc2)c1` (stereo unspecified), the MIC against Candida albicans [8] amounted to 1.71 µg/mL (≈ 4.1 µM). This compound had an MIC50 against Candida albicans [9] of 2 µg/mL (≈ 4.8 µM). The MIC90 against Candida albicans [10] worked out at 2 µg/mL (≈ 4.8 µM). Moreover, the Ratio with Candida albicans [4] was found to be 0.36.

In the experiment with Candida albicans [11], `Cn1cc(-c2ccc(Cl)cc2)c(C(c2ccc(Cl)cc2Cl)n2ccnc2)c1` (stereo unspecified) showed an MIC of 1.31 µg/mL (≈ 3.14 µM). Further, the MIC50 against Candida albicans [12] was found to be 1 µg/mL (≈ 2.4 µM). Further, the MIC90 in the experiment on Candida albicans [13] is 2 µg/mL (≈ 4.8 µM). For the same compound, the Ratio in the experiment on Candida albicans [4] came out at 0.28.

Compound `COC(Cn1cc(-c2ccc(Cl)cc2)c(C(c2ccc(Cl)cc2Cl)n2ccnc2)c1)OC` (stereo unspecified) registered an MIC in the experiment on Candida albicans [14] of 2.66 µg/mL (≈ 5.42 µM). The compound also came in with an MIC50 in the experiment on Candida albicans [15] of 2 µg/mL (≈ 4.07 µM). Besides, in the experiment on Candida albicans [16], the MIC90 came out at 4 µg/mL (≈ 8.15 µM). Besides, the Ratio in the experiment on Candida albicans [4] came to 0.48.

On to `CCCn1cc(-c2ccc(Cl)cc2Cl)c(C(c2ccc(Cl)cc2Cl)n2ccnc2)c1` (stereo unspecified), for which the minimal inhibitory concentration (MIC) in the experiment with Candida albicans [17] is > 64 µg/mL. The MIC50 against Candida albicans [18] was > 64 µg/mL. Also, the MIC90 in the experiment with Candida albicans [19] is > 64 µg/mL.

Compound `Cn1cc(-c2ccc(-n3cccc3)cc2)c(C(c2ccc(Cl)cc2Cl)n2ccnc2)c1` (stereo unspecified) yielded an MIC with Candida albicans [20] of 3.12 µg/mL (≈ 6.97 µM). The MIC50 with Candida albicans [21] was determined as 4 µg/mL (≈ 8.94 µM). In addition, the MIC90 in the experiment on Candida albicans [22] came out at 4 µg/mL (≈ 8.94 µM). The Ratio with Candida albicans [4] is 0.62.

Take `CCn1cc(-c2ccc(Cl)cc2)c(C(c2ccc(Cl)cc2Cl)n2ccnc2)c1` (stereo unspecified): in the experiment with Candida albicans [23], the MIC was 1.5 µg/mL (≈ 3.48 µM). The MIC50 against Candida albicans [24] was 2 µg/mL (≈ 4.64 µM). Further, the MIC90 with Candida albicans [25] is 2 µg/mL (≈ 4.64 µM). Also, the Ratio in the experiment with Candida albicans [4] worked out at 0.31.

(Values after ChEMBL document CHEMBL1141140, “Antifungal agents. 11. N-substituted derivatives of 1-[(aryl)(4-aryl-1H-pyrrol-3-yl)methyl]-1H-imidazole: synthesis, anti-Candida activity, and QSAR studies” (2005).)
